# Experimental data reported in ChEMBL document CHEMBL4715843, “NO-releasing STAT3 inhibitors suppress BRAF-mutant melanoma growth” (Eur J Med Chem, 2020).
# Calls of active or inactive are those of the source. The rule behind the calls is not given here.
# Assays:
# [1] = Antiproliferative activity against human SB-590885-sensitive MEL1617 cells assessed as reduction in cell viability measured after 48 hrs by MTS assay; assay type: functional, cell-based; details: MEL1617, 48 h
# Procedure, shortened: (§1)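 Melanoma lines were grown in RPMI-1640 with Glutamax at 37 °C and 5% CO2. The resistant 451 Lu-R and MEL 1617-R sublines were maintained with 1 µM PLX4720. Cells were incubated with vehicle or inhibitor over a dose range, and viability was read by MTS assay in triplicate.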
# MOLT-4 = assay: Anticancer activity against human MOLT-4 cells assessed as cell growth inhibition at 10 uM measured after 48 hrs by SRB assay relative to control; assay type: functional; details: read-out: GI
# Procedure, shortened: (§2)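 NCI 60-cell-line screen. Cells in RPMI with 5% FBS were plated at 5,000–40,000 cells/well by doubling time and preincubated 24 h at 37 °C. Compound was added at a single 10 µM for 48 h, then cells were fixed with cold TCA (10% final) and stained with 0.4% SRB. Absorbance at 515 nm gave percent growth versus untreated control and time-zero cells.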
# [2] = target: Tyrosine-protein kinase JAK2 (Homo sapiens) (UniProt O60674); assay: Inhibition of JAK2 phosphorylation in human A-375 cells at 5 to 50 uM after 12 hrs by Western blotting analysis; assay type: cell-based; details: dose 5-50 µM
# Tyrosine-protein kinase JAK2 (Homo sapiens), sequence (O60674 whole entry): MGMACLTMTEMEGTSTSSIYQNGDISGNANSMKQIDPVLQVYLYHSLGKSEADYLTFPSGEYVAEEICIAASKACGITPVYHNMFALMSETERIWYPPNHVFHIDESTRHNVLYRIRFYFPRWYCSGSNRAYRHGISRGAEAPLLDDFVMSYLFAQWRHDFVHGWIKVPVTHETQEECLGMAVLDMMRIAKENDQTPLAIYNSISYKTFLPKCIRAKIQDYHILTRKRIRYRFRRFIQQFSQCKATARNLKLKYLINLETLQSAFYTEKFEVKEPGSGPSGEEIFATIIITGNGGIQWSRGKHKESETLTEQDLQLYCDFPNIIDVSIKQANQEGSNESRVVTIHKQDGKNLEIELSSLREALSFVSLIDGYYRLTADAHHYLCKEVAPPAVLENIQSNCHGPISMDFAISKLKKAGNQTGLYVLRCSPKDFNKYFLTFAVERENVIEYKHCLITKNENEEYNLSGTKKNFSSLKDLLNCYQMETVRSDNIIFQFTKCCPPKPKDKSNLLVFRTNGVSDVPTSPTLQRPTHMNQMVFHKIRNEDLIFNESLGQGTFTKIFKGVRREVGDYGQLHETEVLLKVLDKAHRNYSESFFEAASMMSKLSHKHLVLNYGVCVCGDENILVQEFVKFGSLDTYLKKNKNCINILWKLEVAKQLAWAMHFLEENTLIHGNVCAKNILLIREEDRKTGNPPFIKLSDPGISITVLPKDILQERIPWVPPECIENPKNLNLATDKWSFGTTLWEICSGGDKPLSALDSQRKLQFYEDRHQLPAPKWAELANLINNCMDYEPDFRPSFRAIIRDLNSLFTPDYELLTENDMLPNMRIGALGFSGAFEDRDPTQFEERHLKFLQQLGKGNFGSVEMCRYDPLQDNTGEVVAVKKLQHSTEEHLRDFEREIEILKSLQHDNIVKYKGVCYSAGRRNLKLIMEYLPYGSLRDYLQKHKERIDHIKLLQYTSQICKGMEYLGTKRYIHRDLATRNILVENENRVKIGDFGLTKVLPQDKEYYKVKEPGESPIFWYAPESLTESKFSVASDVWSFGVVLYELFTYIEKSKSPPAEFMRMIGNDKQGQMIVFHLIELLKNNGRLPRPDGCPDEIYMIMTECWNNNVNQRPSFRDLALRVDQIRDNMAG
# Procedure, shortened: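 A375 cells were treated with 0, 5, 10 or 25 µM overnight (methods state 12 h) in RPMI-1640 with Glutamax. Lysates (60 µg protein) were run on 10% SDS-PAGE and immunoblotted for phospho-JAK2 or phospho-ERK1/2, with actin and/or vinculin as loading controls; performed twice.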
# [3] = target: T1, Signal transducer and activator of transcription 3 (Homo sapiens, UniProt P40763); assay: Inhibition of STAT3 in human SB-590885-sensitive MEL1617 cells assessed as reduction in PAX3 expression at 10 to 25 uM measured after 12 hrs by Western blot analysis; assay type: cell-based; details: dose 10-25 µM
# T1 sequence (P40763 whole entry): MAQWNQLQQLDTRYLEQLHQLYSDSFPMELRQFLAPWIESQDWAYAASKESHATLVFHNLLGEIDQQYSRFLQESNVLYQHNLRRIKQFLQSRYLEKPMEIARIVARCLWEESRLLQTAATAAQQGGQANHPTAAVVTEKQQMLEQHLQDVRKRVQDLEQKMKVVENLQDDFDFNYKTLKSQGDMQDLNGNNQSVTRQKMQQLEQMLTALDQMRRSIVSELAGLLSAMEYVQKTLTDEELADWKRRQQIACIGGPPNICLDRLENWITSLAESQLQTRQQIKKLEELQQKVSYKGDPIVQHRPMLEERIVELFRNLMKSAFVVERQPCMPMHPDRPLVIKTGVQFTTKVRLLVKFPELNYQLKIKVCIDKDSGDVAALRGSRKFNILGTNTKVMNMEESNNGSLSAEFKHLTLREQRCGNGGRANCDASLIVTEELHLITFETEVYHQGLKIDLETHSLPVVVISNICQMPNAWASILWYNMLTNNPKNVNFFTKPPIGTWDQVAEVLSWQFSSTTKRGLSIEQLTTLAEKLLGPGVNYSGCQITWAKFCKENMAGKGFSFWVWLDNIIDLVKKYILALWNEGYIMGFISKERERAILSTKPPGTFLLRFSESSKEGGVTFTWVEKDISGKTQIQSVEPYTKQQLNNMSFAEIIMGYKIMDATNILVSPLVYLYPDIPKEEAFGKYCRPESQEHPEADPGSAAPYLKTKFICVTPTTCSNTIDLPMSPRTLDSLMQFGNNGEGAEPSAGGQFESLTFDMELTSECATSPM
# Procedure, shortened: (§3)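 451 Lu and MEL 1617 pairs, sensitive and resistant; resistant lines maintained in RPMI with 1 µM PLX4720. Treated with 10 and 25 µM for 12 h versus DMSO. Lysates (60 µg protein, 10% SDS-PAGE) immunoblotted for Ser727- and Tyr705-phospho-STAT3, total STAT3, total PAX3, with actin.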
# [4] = target: T1, Signal transducer and activator of transcription 3; assay: Inhibition of STAT3 in human SB-590885-sensitive MEL1617 cells assessed as reduction in STAT3 transcriptional activity measured after 12 hrs by Dual-luciferase reporter gene assay; assay type: cell-based
# Procedure, shortened: (§4)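 Cells co-transfected with inducible STAT3-responsive firefly luciferase and constitutive Renilla luciferase constructs (40:1) using Lipofectamine 3000. After 48 h, dose series in DMSO vehicle applied for 12 h, followed by dual-luciferase readout. Firefly signal normalized to Renilla and compared with untreated cells. Run in triplicate; IC50 taken from dose–response curves.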
# [5] = Antiproliferative activity against human SB-590885-sensitive 451Lu cells assessed as reduction in cell viability measured after 48 hrs by MTS assay; assay type: functional; procedure, shortened: as §1
# [6] = Antiproliferative activity against human SB-590885-resistant 451Lu cells assessed as reduction in cell viability measured after 48 hrs by MTS assay; assay type: functional; details: Homo sapiens, 451Lu, 48 h; read-out: IC50; procedure, shortened: as §1
# A-375 [7] = assay: Down regulation of cyclin D1 expression in human A-375 cells measured after 24 hrs by Western blot analysis; assay type: functional, cell-based; details: dose 5-50 µM
# Procedure, shortened: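 A375 cells were treated for one night with a dose range of inhibitor, lysed, and Cyclin D1 was detected by western blot.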
# A-375 [8] = assay: Cell cycle arrest in human A-375 cells assessed as accumulation at G1-phase at 25 uM measured after 24 hrs by […] (reference value: 55.5 to 56.2%); assay type: functional
# [9] = target: T1, Signal transducer and activator of transcription 3; assay: Inhibition of STAT3 in human SB-590885-sensitive 451Lu cells assessed as reduction in STAT3 transcriptional activity measured after 12 hrs by Dual-luciferase reporter gene assay; procedure, shortened: as §4
# [10] = target: T1, Signal transducer and activator of transcription 3; assay: Inhibition of STAT3 phosphorylation at S727 residue in human SB-590885-resistant MEL1617 cells at 10 to 25 uM measured after 12 hrs by Western blot analysis; assay type: cell-based; details: dose 10-25 µM; procedure, shortened: as §3
# A-375 [11] = assay: Cell cycle arrest in human A-375 cells assessed as accumulation at G2-phase at 10 uM measured after 24 hrs by […] (reference value: 9.14 to 10.5%); assay type: functional
# A-375 [12] = assay: Cell cycle arrest in human A-375 cells assessed as accumulation at G1-phase at 10 uM measured after 24 hrs by […] (reference value: 55.5 to 56.2%); assay type: functional
# LOX IMVI = assay: Anticancer activity against human LOX IMVI cells assessed as cell growth inhibition at 10 uM measured after 48 hrs by SRB assay relative to control; assay type: functional; details: read-out: GI; procedure, shortened: as §2
# [13] = target: T1, Signal transducer and activator of transcription 3; assay: Inhibition of STAT3 phosphorylation at S727 residue in human SB-590885-resistant 451Lu cells measured after 12 hrs by Western blot analysis; details: dose 10-25 µM; procedure, shortened: as §3
# [14] = target: T1, Signal transducer and activator of transcription 3; assay: Inhibition of STAT3 in human SB-590885-resistant MEL1617 cells assessed as reduction in PAX3 expression at 10 to 25 uM measured after 12 hrs by Western blot analysis; assay type: cell-based; details: dose 10-25 µM; procedure, shortened: as §3
# [15] = target: T1, Signal transducer and activator of transcription 3; assay: Inhibition of STAT3 in human SB-590885-sensitive 451Lu cells assessed as reduction in PAX3 expression measured after 12 hrs by Western blot analysis; details: dose 10-25 µM; procedure, shortened: as §3
# A-375 [16] = assay: Cell cycle arrest in human A-375 cells assessed as accumulation at S-phase at 10 uM measured after 24 hrs by […] (reference value: 33.6 to 33.7%); assay type: functional
# [17] = target: T1, Signal transducer and activator of transcription 3; assay: Inhibition of STAT3 in human SB-590885-resistant MEL1617 cells assessed as reduction in STAT3 transcriptional activity measured after 12 hrs by Dual-luciferase reporter gene assay; assay type: cell-based; procedure, shortened: as §4
# [18] = Drug metabolism in pH 7.4 phosphate buffer assessed as nitric oxide release at 100 uM measured after 48 hrs by Griess reagent based colorimetric method
# Procedure, shortened: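 Compound at 100 µM was held at room temperature in pH 7.4 phosphate buffer with 5 mM DTT and 2% DMSO for 2 or 48 h. Griess reagent was added, and after 30 min absorbance was read at 548 nm. NO release (mol NO/mol compound) was derived from a sodium nitrite calibration curve.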
# [19] = target: T1, Signal transducer and activator of transcription 3; assay: Inhibition of STAT3 phosphorylation at S727 residue in human SB-590885-sensitive MEL1617 cells at 10 to 25 uM measured after 12 hrs by Western blot analysis; assay type: cell-based; details: dose 10-25 µM; procedure, shortened: as §3
# [20] = target: T1, Signal transducer and activator of transcription 3; assay: Displacement of FAM-labeled 5-GpYLPQTV-NH2 from recombinant GST-tagged STAT3 (unknown origin) preincubated for 30 mins followed by FAM-labeled 5-GpYLPQTV-NH2 addition and measured after 30 mins by fluorescence assay; details: for inhibition: time 60.0 min
# Procedure, shortened: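 GST-STAT3 (2 µM) was bound to GST beads for 1 h at 4 °C in PBS with 0.1% β-mercaptoethanol, then washed. Bead slurry was incubated with compound dilutions (2.25% DMSO, duplicate) and FAM-GpYLPQTV-NH2 peptide. Resin was washed by vacuum filtration and fluorescence read at ex 485/em 535 nm. % displacement was set against the no-compound signal; two independent experiments.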
# MCF-10A = assay: Cytotoxicity against human MCF-10A cells assessed as inhibition of cell proliferation by MTS assay; assay type: cell-based; details: Homo sapiens, MCF-10A; read-out: IC50
SMILES,IC50 [1] [µM],inhibition of growth at 10 µM (MOLT-4) [%],inhibition [2],inhibition [3],IC50 [4] [µM],IC50 [5] [µM],IC50 [6] [µM],Activity (A-375 [7]),Activity (A-375 [8]) [%],IC50 [9] [µM],inhibition [10],Activity (A-375 [11]) [%],Activity (A-375 [12]) [%],inhibition of growth at 10 µM (LOX IMVI) [%],inhibition [13],inhibition [14],inhibition [15],Activity (A-375 [16]) [%],IC50 [17] [µM],Drug metabolism [18] [%],also measured
C=CCn1c(SCC(=O)Nc2ccc(/C(C)=N\O)cc2)nnc1-c1cc(-c2ccccc2)nc2ccccc12,8.4,76,inactive,Active,10.3,1.77,7.8,Dose-dependent effect,75.4,6.3,Active,14.9,63,76,Dose-dependent effect,Active,Dose-dependent effect,18.8,9.9,30,inhibition [19]: Active; IC50 [20]: 0.32 µM; inhibition [20]: Dose-dependent effect; IC50 (MCF-10A): 100 µM
C=CCn1c(SCC(=O)Nc2ccc(/C(C)=N\O)cc2)nnc1-c1cc(-c2ccc(Cl)cc2)nc2ccccc12,46.1,100,inactive,Active,21.4,11.3,47,Dose-dependent effect,61.1,7.9,Active,14.9,56.7,100,Dose-dependent effect,Active,Dose-dependent effect,24.9,15.6,30,inhibition [19]: Active; IC50 [20]: 0.25 µM; inhibition [20]: Dose-dependent effect; IC50 (MCF-10A): 92.9 µM
